Results as given in ChEMBL document CHEMBL3758071, “Phomanolides A and B from the Fungus Phoma sp.: Meroterpenoids Derived from a Putative Tropolonic Sesquiterpene via Hetero-Diels-Alder Reactions” (J Nat Prod, 2015).
Calls of active or inactive are those of the source. The calls are words filed in the database; no cut-off is given here.

Columns and labels:
Assay type in all cases: functional, cell-based
[1] = test system: HeLa; assay: Antiproliferative activity against human HeLa cells after 48 hrs by MTT assay
In short: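 HeLa cells were grown in RPMI 1640 with 10% FBS at 37 °C and 5% CO2 and seeded at 10^4 per well overnight. Serial dilutions (DMSO stock 10 mg/mL; vehicle 0.2% DMSO) were applied for 4 h at 37 °C, then the medium was replaced with fresh DMEM for 48 h. MTT (0.5 mg/mL) was added for 3 h in the dark, formazan dissolved in DMSO, and absorbance read at 540 nm. IC50 reported.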

[2] = test system: SH-SY5Y; assay: Antiproliferative activity against human SH-SY5Y cells after 48 hrs by MTT assay
In short: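 SH-SY5Y cells were grown in DMEM with 10% FBS at 37 °C and 5% CO2, seeded at 10^4 cells/well and left to attach overnight. Cells were exposed to serial dilutions from a 10 mg/mL DMSO stock (vehicle 0.2% DMSO) for 4 h at 37 °C, then grown 48 h in fresh DMEM. MTT (0.5 mg/mL) was added for 3 h in the dark, formazan dissolved in DMSO, and absorbance read at 540 nm.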

[3] = test system: SH-SY5Y; assay: Antiproliferative activity against human SH-SY5Y cells at 20 ug/ml after 48 hrs by MTT assay
[4] = test system: U-251; assay: Antiproliferative activity against human U251 cells at 20 ug/ml after 48 hrs by MTT assay
[5] = test system: H4; assay: Antiproliferative activity against human H4 cells at 20 ug/ml after 48 hrs by MTT assay
[6] = test system: A549; assay: Antiproliferative activity against human A549 cells at 20 ug/ml after 48 hrs by MTT assay
[7] = test system: T-24; assay: Antiproliferative activity against human T24 cells at 20 ug/ml after 48 hrs by MTT assay
[8] = test system: HCT-116; assay: Antiproliferative activity against human HCT116 cells at 20 ug/ml after 48 hrs by MTT assay
[9] = test system: HeLa; assay: Antiproliferative activity against human HeLa cells at 20 ug/ml after 48 hrs by MTT assay
[10] = test system: U-251; assay: Antiproliferative activity against human U251 cells after 48 hrs by MTT assay; settings: U-251, 48 h
In short: (§1)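 H4 and U251 glioma cells were maintained in MEM-EBSS with 10% FBS at 37 °C and 5% CO2. Cells were plated at 10^4 per well and attached overnight. They were treated 4 h with serially diluted compound (DMSO stock 10 mg/mL; vehicle 0.2% DMSO), then given fresh DMEM for 48 h. MTT (0.5 mg/mL) was added for 3 h, DMSO used to solubilise, and A540 read. IC50 reported.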

[11] = Antiproliferative activity against human H4 cells after 48 hrs by MTT assay; settings: H4, 48 h; in short: as §1
[12] = Antiproliferative activity against human HCT116 cells after 48 hrs by MTT assay; settings: HCT-116, 48 h
In short: (§2)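 A549, T24 and HCT116 cells were grown in McCoy's 5A with 10% FBS at 37 °C and 5% CO2. Cells were seeded at 10^4 per well and attached overnight. They were exposed for 4 h to serial dilutions (DMSO stock 10 mg/mL; vehicle 0.2% DMSO), then grown 48 h in fresh DMEM. MTT (0.5 mg/mL) was added for 3 h, formazan dissolved in DMSO, and A540 read. IC50 reported.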

[13] = test system: A549; assay: Antiproliferative activity against human A549 cells after 48 hrs by MTT assay; settings: A549, 48 h; in short: as §2
[14] = Antiproliferative activity against human T24 cells after 48 hrs by MTT assay; settings: T-24, 48 h; in short: as §2

For `CC1=CC(=O)O[C@@]12C[C@H]1C[C@H](O)[C@@]3(C)Oc4cc(O)cc(C)c4C[C@H]3CC(C)(C)/C=C/C[C@]1(C)O/C2=C\C(=O)O`, which IC50 [1] is on record?
The IC50 was 14.3 µM.

And the IC50 [2]?
The IC50 was 81.1 µM.

For `C/C1=C/CC(C)(C)[C@@H]2O[C@H]2C[C@@]2(C)O[C@@H]2C[C@@H]1O`, which Activity [3] is on record?
The Activity was “inactive”.

And the Activity [4]?
Its Activity is “inactive”.

What about the Activity [5] of the same compound?
The Activity was “inactive”.

What about the Activity [6] of the same compound?
Its Activity is “inactive”.

What about the Activity [7] of the same compound?
The Activity was “inactive”.

What about the Activity [8] of the same compound?
The Activity was “inactive”.

And the Activity [9]?
The Activity was “inactive”.

Which results are given for `C/C1=C/CC(C)(C)/C=C/C[C@]2(C)OC3=CC(=O)O[C@]4(C)CC(=O)O[C@]34C[C@H]2C[C@@H]1O`?
Activity [3]: inactive; Activity [4]: inactive; Activity [5]: inactive; Activity [6]: inactive; Activity [7]: inactive; Activity [8]: inactive; Activity [9]: inactive

With `Cc1cc(=O)c(O)cc2c1C[C@H]1CC(C)(C)/C=C/C[C@]3(C)Oc4cc(O)c(=O)cc(C)c4C[C@H]3C[C@H](O)[C@@]1(C)O2` as the compound, how does the IC50 [10] read?
Its IC50 is 100 nM.

What about the IC50 [11] of the same compound?
The IC50 was 130 nM.

And the IC50 [12]?
The IC50 was 31.2 nM.

And the IC50 [1]?
The IC50 was 0.0082 µM.

And the IC50 [13]?
The IC50 was 30.6 nM.

What about the IC50 [14] of the same compound?
The IC50 was 12.5 nM.

What about the IC50 [2] of the same compound?
Its IC50 is 0.08 µM.

With `Cn1nnc2c(C(N)=O)ncn2c1=O` [TEMOZOLOMIDE] as the compound, how does the IC50 [10] read?
Its IC50 is over 100000 nM.

What about the IC50 [11] of the same compound?
Its IC50 is over 100000 nM.

And the IC50 [2]?
The IC50 was over 100 µM.
